The source of these data is ChEMBL document CHEMBL1134692, “QSAR study on the contribution of log P and E(s) to the in vitro antiprotozoal activity of glutathione derivatives” (J Med Chem, 2001).

The nature of data set [1]: Partition coefficient (logP). The format is physicochemical. To be noted: octanol/water.
Data set [2] is filed under the species Homo sapiens. The data set can be described thus: Compound was evaluated for its inhibitory activity against KBcells. The format is functional. The essentials: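 KB cells (human oral pharyngeal carcinoma) grown in RPMI with 10% calf foetal serum at 37 °C, 5% CO2 in humidified air. Exposed to compound for 3 days under the same conditions, then viability read by Alamar Blue assay; ED50 reported.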

In data set [3] the test system is Leishmania donovani. The data set can be described thus: Inhibitory activity against Leishmania donovani. Format: functional. To be noted: read-out: ED50 (the source's name). The essentials: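 Starch-elicited peritoneal macrophages from female CD1 mice were plated at 4 × 10^4/well in RPMI-1640 with 10% HIFCS. After 24 h they were infected at 10:1 with L. donovani amastigotes (MHOM/ET/67/L82, hamster-passaged). Drug was given as a 3-fold dilution series in quadruplicate for 5 days. Activity was scored as the percentage of macrophages cleared of amastigotes. Sodium stibogluconate control.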

Data set [4] relates to Trypanosoma cruzi. As to the kind of experiment: Evaluated for its inhibitory activity against Trypanosoma cruzi. Format: functional. Conditions: read-out: ED50 (the source's name). The essentials:
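Starch-elicited female CD1 mouse peritoneal macrophages (4 × 10^4/well, RPMI-1640, 10% HIFCS) were infected after 24 h at 5:1 with T. cruzi Y trypomastigotes derived from MDCK cultures. Drug was applied as a 3-fold dilution series in quadruplicate for 3 days. Activity was the percentage of macrophages cleared of amastigotes. Nifurtimox control.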

Data set [5] concerns Trypanosoma brucei brucei. The data set can be described thus: Inhibitory activity against Trypanosoma brucei. Format: functional. Conditions: read-out: ED50 (the source's name). The essentials:
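T. b. brucei S427 bloodstream trypomastigotes kept in HMI-18 with 20% heat-inactivated FCS at 37 °C, 5% CO2. Parasites at 2 × 10^5/mL were mixed 1:1 with compound, run in triplicate as a 3-fold dilution series from 30 μM top. Incubated 3 days at 37 °C; Alamar Blue read-out on day 3 gave ED50. Pentamidine positive control.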

A short description of data set [6]: Relative toxicity was evaluated as ED50 for KB cell line to that of ED50 for T.B. brucei. Format: organism-based. Conditions: trypanosoma brucei brucei, KB cells versus Trypanosoma brucei brucei; read-out: Relative toxicity. The essentials:
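Ratio of ED50 against KB cells to ED50 against T. b. brucei bloodstream forms, each from the 3-day Alamar Blue assays.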

For orientation: logP means the decadic logarithm of the partition coefficient of the neutral form, usually between octanol and water. In data set [1], `CCCCCOC(=O)CNC(=O)C(CSc1ccc([N+](=O)[O-])cc1[N+](=O)[O-])NC(=O)CCC(NC(=O)OCc1ccccc1)C(=O)OCCCCC` (stereo unspecified) had a log partition coefficient (logP) of 6.04. The ED50 in data set [2] was above 300 µM. The EC50 in data set [3] is above 30 µM; in data set [4], 6.7 µM; in data set [5] it was 380 nM. For the same compound, the selectivity ratio in data set [6] was 789.
